Experimental data published in ChEMBL document CHEMBL4706754, “Trisubstituted Pyrrolinones as Small-Molecule Inhibitors Disrupting the Protein-RNA Interaction of LIN28 and Let-7” (ACS Med Chem Lett, 2021).
One block for each compound: values may come before it. The source made the active and inactive calls. The calls are words filed in the database; no cut-off is given here.

Legend:
[1] = Inhibition of human His-tagged LIN28A (16 to 187 residues) interaction with mouse preE-let-7f-Cy3 miRNA pretreated with protein for 2 hrs followed by incubation with miRNA and measured after 15 mins by EMSA method; details: time 135.0 min
[2] = target: T1, Protein lin-28 homolog A (Homo sapiens) (UniProt Q9H9Z2); experiment: Inhibition of LIN28A cold shock domain (16 to 126 residues) (unknown origin) assessed as increase in thermal stability measured after 45 mins by differential scanning fluorimetry; details: dose 0.78-100 µM
T1 sequence (whole entry): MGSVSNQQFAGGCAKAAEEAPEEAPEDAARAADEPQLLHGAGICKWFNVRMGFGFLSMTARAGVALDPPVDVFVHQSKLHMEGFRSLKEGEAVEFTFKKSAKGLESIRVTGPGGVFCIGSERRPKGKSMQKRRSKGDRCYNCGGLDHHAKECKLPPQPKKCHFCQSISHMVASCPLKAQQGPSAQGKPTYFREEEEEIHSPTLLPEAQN

JAR [3] = experiment: Inhibition of LIN28/let-7 miRNA interaction in human JAR cells assessed as increase in cellular let-7a mature miRNA level at 5 to 20 uM measured after 24 hrs by RT-qPCR analysis; assay type: cell-based; details: dose 5-20 µM
JAR [4] = experiment: Inhibition of LIN28/let-7 miRNA interaction in human JAR cells assessed as increase in cellular let-7g mature miRNA level at 5 to 20 uM measured after 24 hrs by RT-qPCR analysis; assay type: cell-based; details: dose 5-20 µM
[5] = Stabilization of interaction of GST-fused C-terminal region of PMA2 YDI (unknown origin)/eGFP-fused tobacco 14-3-3 expressed in Escherichia coli incubated for 2 hrs by fluorescence based analysis relative to PPI-1
[6] = Inhibition of LIN28 (unknown origin) expressed in Escherichia coli BL21 (DE3) Rosetta interaction with FAM-labelled preE-let-7 miRNA (unknown origin) by fluorescence polarization assay; set-up: species or system Homo sapiens
Outline: (§1)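 LIN28A (residues 16–187) purified by nickel affinity chromatography; tested both His-tagged and with tag removed by TEV protease. Protein titrated into FAM-labeled preE-let-7f-1, FP read alongside total fluorescence. Unlabeled preE-let-7f-1 as positive control. Dose–response over eight concentrations, top 60 μM or 30 μM, in quadruplicate; some IC50s extrapolated from the observed curves.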

[7] = Inhibition of human His-tagged LIN28A(16 to 187 residues) interaction with mouse preE-let-7f-Cy3 miRNA at 2.5 to 75 uM pretreated with protein for 2 hrs followed by incubation with miRNA and measured after 15 mins by EMSA method relative to control; details: dose 2.5-75 µM, time 135.0 min
[8] = Stabilization of interaction of GST-fused C-terminal region of PMA2 YDI (unknown origin)/eGFP-fused tobacco 14-3-3 expressed in Escherichia coli incubated for 2 hrs by fluorescence based analysis
[9] = Inhibition of human His-tagged LIN28A (16 to 187 residues) interaction with FAM-labelled preE-let-7f-1 miRNA (unknown origin) pretreated with protein for 30 mins followed by miRNA addition and measured after 15 mins by fluorescence polarization assay; outline: as §1

inhibition [1]: Dose-dependent effect
Activity [2]: Dose-dependent effect
Activity [5]: < 30%
SMILES: O=C(C1=C(O)C(=O)N(c2ccc(O)c(C(=O)O)c2)C1c1ccc(-c2nccs2)cc1)c1ccc(Br)cc1 (configuration not stated)
inhibition (JAR [3]): Active
inhibition (JAR [4]): Active

IC50 [6]: 7 µM
SMILES: CCOc1cccc2c1N[C@@H](c1ccc(C(=O)O)cc1)[C@H]1CC=C[C@@H]21

inhibition [7]: inactive
SMILES: O=C(O)c1cccc(N2C(=O)C(O)=C(C(=O)c3ccc(Br)cc3)C2c2ccc(-c3nccs3)cc2)c1 (configuration not stated)

Activity [5]: < 30%
SMILES: O=C(O)c1ccc(C2C(C(=O)c3ccccc3)=C(O)C(=O)N2c2ccc(O)c(C(=O)O)c2)cc1 (configuration not stated)

EC50 [8]: 100 µM
SMILES: O=C(C1=C(O)C(=O)N(c2ccc(O)c(C(=O)O)c2)C1c1ccc([N+](=O)[O-])cc1)c1ccccc1 (configuration not stated)

IC50 [9]: 30 µM
SMILES: O=C(O)c1ccc(C2C(C(=O)c3ccc(Br)cc3)=C(O)C(=O)N2c2ccc(O)c(C(=O)O)c2)cc1 (configuration not stated)

IC50 [9]: 30 µM
SMILES: COc1ccc(C(=O)C2=C(O)C(=O)N(c3ccc(O)c(C(=O)O)c3)C2c2ccc(C(=O)O)cc2)cc1 (configuration not stated)

IC50 [9]: 30 µM
SMILES: O=C(O)c1cccc(N2C(=O)C(O)=C(C(=O)c3ccccc3)C2c2ccc(-c3nccs3)cc2)c1 (configuration not stated)
